According to ChEMBL document CHEMBL1687823, “PA-824 exhibits time-dependent activity in a murine model of tuberculosis” (Antimicrob Agents Chemother, 2011):
Calls of active or inactive are those of the source. No cut-off for these calls is given here.

Columns and labels:
[1] = tested on: Mycobacterium tuberculosis; experiment: fT>MIC for >= 1 log reduction in CFU count in Mycobacterium tuberculosis H37Rv in using simulated dose of at 200 mg assessed as time during compound concentration exceeds MIC of 0.03125 ug/ml assuming 5% unbound compound concentration by one compartment human pharmacokinetic model; assay type: functional
How it was run: (§1)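 A one-compartment PK model was fitted to human data to get median parameters. It simulated steady-state total and free concentrations for 100, 200 or 400 mg once daily, assuming 5, 7, 10 or 15% unbound drug. Free T>MIC was computed against MICs of 0.03125–0.25 µg/ml and compared with the mouse-derived T>MIC target for 1-log10 kill.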

[2] = tested on: Mycobacterium tuberculosis; experiment: fT>MIC for >= 1 log reduction in CFU count in Mycobacterium tuberculosis H37Rv in using simulated dose of at 400 mg assessed as time during compound concentration exceeds MIC of 0.03125 ug/ml assuming 5% unbound compound concentration by one compartment human pharmacokinetic model; assay type: functional; how it was run: as §1
[3] = tested on: Mycobacterium tuberculosis; experiment: fT>MIC for >= 1 log reduction in CFU count in Mycobacterium tuberculosis H37Rv in using simulated dose of at 400 mg assessed as time during compound concentration exceeds MIC of 0.12500 ug/ml assuming 7% unbound compound concentration by one compartment human pharmacokinetic model; assay type: functional
How it was run: (§2)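 Human steady-state simulation: one-compartment PK model fitted to patient data, chosen by AIC. Median PK parameters used to simulate total and free concentrations, assuming 5, 7, 10 or 15% unbound, for 100, 200 and 400 mg once daily. Free levels compared with MICs of 0.03125 to 0.25 µg/ml to give %T>MIC; T>MIC is the cumulative percentage of the dosing interval above MIC.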

[4] = tested on: Mycobacterium tuberculosis; experiment: Antitubercular activity against Mycobacterium tuberculosis H37Rv infected in BALB/c mouse assessed as reduction in log10 CFU count at 96 mg/kg, po for 5 days relative to control; assay type: functional
[5] = tested on: Mycobacterium tuberculosis; experiment: fT>MIC for >= 1 log reduction in CFU count in Mycobacterium tuberculosis H37Rv in using simulated dose of at 100 mg assessed as time during compound concentration exceeds MIC of 0.06250 ug/ml assuming 15% unbound compound concentration by one compartment human pharmacokinetic model; assay type: functional; how it was run: as §1
[6] = tested on: Mycobacterium tuberculosis; experiment: fT>MIC for >= 1 log reduction in CFU count in Mycobacterium tuberculosis H37Rv in using simulated dose of at 200 mg assessed as time during compound concentration exceeds MIC of 0.03125 ug/ml assuming 7% unbound compound concentration by one compartment human pharmacokinetic model; assay type: functional; how it was run: as §1
[7] = AUC (0 to t) in mouse at 100 or 50 mg/kg, po administered as single dose; assay type: ADME, organism-based; design: dose 50 mg/kg, route oral; conditions: plasma
[8] = tested on: Mycobacterium tuberculosis; experiment: fT>MIC for >= 1 log reduction in CFU count in Mycobacterium tuberculosis H37Rv in using simulated dose of at 400 mg assessed as time during compound concentration exceeds MIC of 0.12500 ug/ml assuming 15% unbound compound concentration by one compartment human pharmacokinetic model; assay type: functional; how it was run: as §2
[9] = tested on: Mycobacterium tuberculosis; experiment: fT>MIC for >= 1 log reduction in CFU count in Mycobacterium tuberculosis H37Rv in using simulated dose of at 200 mg assessed as time during compound concentration exceeds MIC of 0.25000 ug/ml assuming 10% unbound compound concentration by one compartment human pharmacokinetic model; assay type: functional; how it was run: as §1
[10] = tested on: Mycobacterium tuberculosis; experiment: fT>MIC for >= 1 log reduction in CFU count in Mycobacterium tuberculosis H37Rv in using simulated dose of at 200 mg assessed as time during compound concentration exceeds MIC of 0.12500 ug/ml assuming 7% unbound compound concentration by one compartment human pharmacokinetic model; assay type: functional; how it was run: as §1
[11] = tested on: Mycobacterium tuberculosis; experiment: fT>MIC for >= 1 log reduction in CFU count in Mycobacterium tuberculosis H37Rv in using simulated dose of at 200 mg assessed as time during compound concentration exceeds MIC of 0.12500 ug/ml assuming 5% unbound compound concentration by one compartment human pharmacokinetic model; assay type: functional; how it was run: as §1
[12] = tested on: Mycobacterium tuberculosis; experiment: fT>MIC for >= 1 log reduction in CFU count in Mycobacterium tuberculosis H37Rv in using simulated dose of at 400 mg assessed as time during compound concentration exceeds MIC of 0.12500 ug/ml assuming 5% unbound compound concentration by one compartment human pharmacokinetic model; assay type: functional; how it was run: as §2
[13] = tested on: Mycobacterium tuberculosis; experiment: fT>MIC for >= 1 log reduction in CFU count in Mycobacterium tuberculosis H37Rv in using simulated dose of at 400 mg assessed as time during compound concentration exceeds MIC of 0.06250 ug/ml assuming 5% unbound compound concentration by one compartment human pharmacokinetic model; assay type: functional; how it was run: as §2
[14] = tested on: Mycobacterium tuberculosis; experiment: fT>MIC for >= 1 log reduction in CFU count in Mycobacterium tuberculosis H37Rv in using simulated dose of at 100 mg assessed as time during compound concentration exceeds MIC of 0.06250 ug/ml assuming 7% unbound compound concentration by one compartment human pharmacokinetic model; assay type: functional; how it was run: as §1
[15] = tested on: Mycobacterium tuberculosis; experiment: fT>MIC for >= 1 log reduction in CFU count in Mycobacterium tuberculosis H37Rv in using simulated dose of at 400 mg assessed as time during compound concentration exceeds MIC of 0.06250 ug/ml assuming 15% unbound compound concentration by one compartment human pharmacokinetic model; assay type: functional; how it was run: as §1
[16] = tested on: Mycobacterium tuberculosis; experiment: fT>MIC for >= 1 log reduction in CFU count in Mycobacterium tuberculosis H37Rv in using simulated dose of at 200 mg assessed as time during compound concentration exceeds MIC of 0.25000 ug/ml assuming 15% unbound compound concentration by one compartment human pharmacokinetic model; assay type: functional; how it was run: as §1
[17] = tested on: Mycobacterium tuberculosis; experiment: fT>MIC for >= 1 log reduction in CFU count in Mycobacterium tuberculosis H37Rv in using simulated dose of at 100 mg assessed as time during compound concentration exceeds MIC of 0.12500 ug/ml assuming 15% unbound compound concentration by one compartment human pharmacokinetic model; assay type: functional; how it was run: as §1
[18] = tested on: Mycobacterium tuberculosis; experiment: fT>MIC for >= 1 log reduction in CFU count in Mycobacterium tuberculosis H37Rv in using simulated dose of at 200 mg assessed as time during compound concentration exceeds MIC of 0.03125 ug/ml assuming 10% unbound compound concentration by one compartment human pharmacokinetic model; assay type: functional; how it was run: as §1
[19] = tested on: Mycobacterium tuberculosis; experiment: fT>MIC for >= 1 log reduction in CFU count in Mycobacterium tuberculosis H37Rv in using simulated dose of at 400 mg assessed as time during compound concentration exceeds MIC of 0.25000 ug/ml assuming 15% unbound compound concentration by one compartment human pharmacokinetic model; assay type: functional; how it was run: as §2
[20] = tested on: Mycobacterium tuberculosis; experiment: Antimicrobial activity against Mycobacterium tuberculosis H37Rv infected in single po dosed BALB/c mouse assessed as reduction in lung CFU count; assay type: functional
[21] = tested on: Mycobacterium tuberculosis; experiment: Antitubercular activity against Mycobacterium tuberculosis H37Rv infected in BALB/c mouse at 12.5 mg/kg, po for 5 days relative to control; assay type: functional, organism-based; design: dose 12.5 mg/kg
[22] = tested on: Mycobacterium tuberculosis; experiment: fT>MIC for >= 1 log reduction in CFU count in Mycobacterium tuberculosis H37Rv in using simulated dose of at 400 mg assessed as time during compound concentration exceeds MIC of 0.03125 ug/ml assuming 7% unbound compound concentration by one compartment human pharmacokinetic model; assay type: functional; how it was run: as §1
[23] = tested on: Mycobacterium tuberculosis; experiment: fT>MIC for >= 1 log reduction in CFU count in Mycobacterium tuberculosis H37Rv in using simulated dose of at 400 mg assessed as time during compound concentration exceeds MIC of 0.12500 ug/ml assuming 10% unbound compound concentration by one compartment human pharmacokinetic model; assay type: functional; how it was run: as §2

O=[N+]([O-])c1cn2c(n1)OC[C@@H](OCc1ccc(OC(F)(F)F)cc1)C2 [PRETOMANID]
fT>MIC [1]: 100% | fT>MIC [2]: 100% | fT>MIC [3]: 67% | log10cfu [4]: 2 | fT>MIC [5]: 67% | fT>MIC [6]: 100% | AUC(0-t) [7]: 70400 ng·h/mL | fT>MIC [8]: 100% | fT>MIC [9]: 0% | fT>MIC [10]: 4% | fT>MIC [11]: 0% | fT>MIC [12]: 46% | fT>MIC [13]: 100% | fT>MIC [14]: 0% | fT>MIC [15]: 100% | fT>MIC [16]: 6% | fT>MIC [17]: 6% | fT>MIC [18]: 100% | fT>MIC [19]: 67% | MBC [20]: 100 mg/kg | Activity [21]: Active | fT>MIC [22]: 100% | fT>MIC [23]: 100%
